Laboratory results as given in ChEMBL document CHEMBL1817572, “New, potent, selective, and short-acting peptidic V1a receptor agonists” (J Med Chem, 2011).
Bridge positions count the residues as written; N and C are the ends. Square brackets hold non-standard residues; d marks the D form. Peptide text beside a SMILES is read from it. * marks the point of attachment. Orn(Pr) = CCCNCCC[C@H](N)C(=O)O; NH(3-hydroxypropyl) = OCCCN*; NHCH(CH2OH)2 = OCC(CO)N*; Orn = NCCC[C@H](N)C(=O)O; Dab = NCC[C@H](N)C(=O)O

Tests used:
[1] = biological target: Vasopressin V1a/V2 (Homo sapiens) (UniProt P30518+P37288); assay: Selectivity ratio of EC50 for human vasopressin V2 receptor to EC50 for human vasopressin V1a receptor
Chain of Vasopressin V1a/V2 (Homo sapiens) (P30518 whole entry, looked up): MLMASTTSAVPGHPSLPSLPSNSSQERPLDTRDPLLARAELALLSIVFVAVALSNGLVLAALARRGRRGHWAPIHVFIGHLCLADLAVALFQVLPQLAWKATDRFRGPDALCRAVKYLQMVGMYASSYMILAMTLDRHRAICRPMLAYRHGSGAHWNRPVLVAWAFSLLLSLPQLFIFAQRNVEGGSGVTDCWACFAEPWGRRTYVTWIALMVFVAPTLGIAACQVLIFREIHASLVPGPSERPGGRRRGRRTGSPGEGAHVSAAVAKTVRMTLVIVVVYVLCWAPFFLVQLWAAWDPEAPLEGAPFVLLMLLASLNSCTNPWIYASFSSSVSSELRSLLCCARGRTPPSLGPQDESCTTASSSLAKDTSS
Chain of Vasopressin V1a/V2 (Homo sapiens) (P37288 whole entry, looked up): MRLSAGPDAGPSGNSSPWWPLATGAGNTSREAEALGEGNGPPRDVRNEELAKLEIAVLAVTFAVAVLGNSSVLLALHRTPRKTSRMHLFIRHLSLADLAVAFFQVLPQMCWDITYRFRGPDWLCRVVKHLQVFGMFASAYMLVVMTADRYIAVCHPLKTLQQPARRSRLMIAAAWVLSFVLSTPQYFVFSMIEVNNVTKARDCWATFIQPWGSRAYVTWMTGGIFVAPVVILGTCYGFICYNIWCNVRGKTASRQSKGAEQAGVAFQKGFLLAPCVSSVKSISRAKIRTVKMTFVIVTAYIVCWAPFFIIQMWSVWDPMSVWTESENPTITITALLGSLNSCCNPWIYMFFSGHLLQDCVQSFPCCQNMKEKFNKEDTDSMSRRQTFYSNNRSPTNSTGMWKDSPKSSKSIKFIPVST

[2] = biological target: T1, Vasopressin V1a receptor (Homo sapiens, UniProt P37288); assay: Agonist activity at recombinant human vasopressin V1a receptor expressed in HEK293 cells by luciferase reporter gene assay; format: functional, cell-based; conditions: read-out: EC50
Target sequence in this assay (P37288 whole entry): as the sequence (P37288 whole entry, looked up) above

[3] = biological target: T2, Vasopressin V1b receptor (Homo sapiens, UniProt P47901); assay: Agonist activity at recombinant human vasopressin V1b receptor expressed in Flp-In-293 cells by luciferase reporter gene assay; format: functional, cell-based; conditions: read-out: EC50
T2 sequence (P47901 whole entry): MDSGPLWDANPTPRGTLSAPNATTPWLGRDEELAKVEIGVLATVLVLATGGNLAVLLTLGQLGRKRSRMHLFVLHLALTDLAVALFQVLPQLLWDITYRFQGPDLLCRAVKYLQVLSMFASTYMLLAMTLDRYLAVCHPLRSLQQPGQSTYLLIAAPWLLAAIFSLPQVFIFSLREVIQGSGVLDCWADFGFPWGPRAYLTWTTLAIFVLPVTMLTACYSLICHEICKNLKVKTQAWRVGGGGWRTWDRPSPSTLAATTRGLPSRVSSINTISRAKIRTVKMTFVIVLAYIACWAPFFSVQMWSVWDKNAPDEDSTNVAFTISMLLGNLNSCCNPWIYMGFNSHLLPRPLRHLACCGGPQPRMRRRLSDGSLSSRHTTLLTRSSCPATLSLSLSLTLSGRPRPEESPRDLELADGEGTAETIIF
Procedure, shortened: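 Reporter gene assays in HEK293 cells transiently cotransfected with V1a (human or rat) or human V2 receptor vector plus NFAT-luciferase (V1a) or CRE-luciferase (V2) reporter; V1b in Flp-In-293 stably expressing receptor, OT in CHO-K1 stably expressing receptor, both transiently transfected with NFAT-luciferase. Two days post-transfection, peptides added for 5 h at 37 °C, lysis with luciferin, luminescence read.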

[4] = biological target: T3, Vasopressin V2 receptor (Homo sapiens, UniProt P30518); assay: Agonist activity at recombinant human vasopressin V2 receptor expressed in HEK293 cells by luciferase reporter gene assay; format: functional, cell-based
T3 sequence (P30518 whole entry): as the sequence (P30518 whole entry, looked up) above

[5] = biological target: T4, Oxytocin receptor (Homo sapiens, UniProt P30559); assay: Agonist activity at human OT receptor expressed in CHO-K1 cells by luciferase reporter gene assay; format: functional, cell-based
T4 sequence (P30559 whole entry): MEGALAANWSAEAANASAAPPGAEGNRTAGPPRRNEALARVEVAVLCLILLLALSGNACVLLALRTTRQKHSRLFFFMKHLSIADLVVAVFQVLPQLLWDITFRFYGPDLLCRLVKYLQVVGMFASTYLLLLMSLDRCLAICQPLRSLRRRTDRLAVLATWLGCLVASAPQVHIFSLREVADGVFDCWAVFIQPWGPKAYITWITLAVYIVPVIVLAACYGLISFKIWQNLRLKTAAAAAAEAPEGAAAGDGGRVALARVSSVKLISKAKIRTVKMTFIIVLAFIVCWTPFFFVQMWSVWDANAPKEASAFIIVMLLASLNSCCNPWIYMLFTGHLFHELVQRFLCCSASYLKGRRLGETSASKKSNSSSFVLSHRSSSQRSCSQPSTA

[6] = organism: Homo sapiens; assay: Selectivity ratio of EC50 for human vasopressin V1b receptor to EC50 for human vasopressin V1a receptor
[7] = organism: Homo sapiens; assay: Selectivity ratio of EC50 for human oxytocin receptor to EC50 for human vasopressin V1a receptor
[8] = biological target: Vasopressin V1a receptor (Rattus norvegicus, UniProt P30560); assay: Agonist activity at recombinant rat vasopressin V1a receptor expressed in HEK293 cells by luciferase reporter gene assay; format: functional, cell-based; conditions: read-out: EC50
Chain of Vasopressin V1a receptor (Rattus norvegicus, UniProt P30560) (P30560 whole entry): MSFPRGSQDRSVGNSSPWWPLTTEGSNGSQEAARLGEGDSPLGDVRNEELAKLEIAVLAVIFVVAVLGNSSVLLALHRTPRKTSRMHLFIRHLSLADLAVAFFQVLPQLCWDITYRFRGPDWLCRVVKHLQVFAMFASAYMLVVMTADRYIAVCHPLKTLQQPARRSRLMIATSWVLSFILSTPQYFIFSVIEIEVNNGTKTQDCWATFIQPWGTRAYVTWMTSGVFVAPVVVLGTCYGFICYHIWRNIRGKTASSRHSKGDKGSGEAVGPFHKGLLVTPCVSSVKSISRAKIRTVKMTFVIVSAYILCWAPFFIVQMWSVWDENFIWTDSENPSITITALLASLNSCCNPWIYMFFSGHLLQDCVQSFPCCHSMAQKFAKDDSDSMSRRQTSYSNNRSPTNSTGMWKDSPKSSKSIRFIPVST

[9] = tested on: Rattus norvegicus; assay: Vasoconstriction in Wistar rat assessed as assessed as decay in vasopressive duration of action at 2 nmol/kg, iv bolus measured over 10 sec interval; format: functional
Procedure, shortened: (§1)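 Fasted male Wistar rats (206–340 g) under isoflurane, then thiobutabarbital 150 mg/kg ip, ventilated, 37–38 °C, with carotid pressure and jugular dosing. Dibenamine 1.8 mg/rat iv pretreatment. Sequence: iv boluses (0.5 mL/kg) of heparinized vehicle, then two reference doses of 0.1 nmol/kg, then two test doses; one matches the reference diastolic pressure rise. Relative duration = reference decay rate / test decay rate; mean ± SEM.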

[10] = biological target: T1, Vasopressin V1a receptor; assay: Partial agonist activity at recombinant human vasopressin V1a receptor expressed in HEK293 cells by luciferase reporter gene assay; format: functional, cell-based
Procedure, shortened: (§2)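 Same luciferase reporter systems (OT in stable CHO-K1, V1b in stable Flp-In-293, each with transient NFAT-luciferase; V1a in HEK293 with NFAT-luciferase, V2 in HEK293 with CRE-luciferase). Peptides added for 5 h at 37 °C two days post-transfection, luminescence read. Partial agonism means efficacy <70%.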
Target sequence in this assay (P37288 whole entry, looked up): as the sequence (P37288 whole entry, looked up) above

[11] = biological target: T5, Vasopressin V1b receptor (Homo sapiens) (UniProt P47901); assay: Partial agonist activity at recombinant human vasopressin V1b receptor expressed in Flp-In-293 cells by luciferase reporter gene assay; format: functional, cell-based; procedure, shortened: as §2
T5 sequence (whole entry): T2 sequence (P47901 whole entry)

[12] = tested on: Rattus norvegicus; assay: Vasoconstriction in Wistar rat assessed as assessed as decay in vasopressive duration of action at 3 nmol/kg, iv bolus measured over 10 sec interval; format: functional; procedure, shortened: as §1
[13] = biological target: T3, Vasopressin V2 receptor; assay: Partial agonist activity at recombinant human vasopressin V2 receptor expressed in HEK293 cells by luciferase reporter gene assay; format: functional, cell-based; procedure, shortened: as §2

SMILES | Ratio EC50 [1] | EC50 [2] [nM] | EC50 [3] [nM] | EC50 ([4]; hek293, read-out: EC50) [nM] | EC50 ([4]; read-out: pEC50 (converted)) [nM] | EC50 ([5]; cho-k1, read-out: EC50) [nM] | EC50 ([5]; read-out: pEC50 (converted)) [nM] | Ratio EC50 [6] | Ratio EC50 [7] | EC50 [8] [nM] | Efficacy [10] [%] | Efficacy [11] [%] | EC50 ([4]; read-out: EC50) [nM] | Efficacy [13] [%] | Time [9] [unitless ratio] | Time [12] [unitless ratio]
CCNC(=O)C[C@@H]1NC(=O)[C@H]([C@@H](C)CC)NC(=O)[C@H](Cc2ccccc2)NC(=O)[C@@H](N)CSSC[C@@H](C(=O)N2CCC[C@H]2C(=O)N[C@@H](CCN)C(=O)NCC(N)=O)NC(=O)[C@H](CC(N)=O)NC1=O (H-CFID(NHEt)NCP[Dab]G-NH2; disulfide 1-6) | 590 | 2.7 | 21 |  |  | > 10000 | > 10000 | 7.7 | > 3700 | 4.8 |  |  | 1600 | < 70 |  | 1.3
CCCNCCC[C@H](NC(=O)[C@@H]1CCCN1C(=O)[C@@H]1CSSC[C@H](N)C(=O)N[C@@H](Cc2ccccc2)C(=O)N[C@@H]([C@@H](C)CC)C(=O)N[C@@H](CC(N)=O)C(=O)N[C@@H](CC(N)=O)C(=O)N1)C(=O)NCC(N)=O (H-CFINNCP[Orn(Pr)]G-NH2; disulfide 1-6) | > 6600 | 1.5 | 31 | > 10000 | > 10000 | > 10000 | > 10000 | 20 | > 6600 |  |  | < 70 |  |  |  | 
CC[C@H](C)[C@@H]1NC(=O)[C@H](Cc2ccccc2)NC(=O)[C@@H](N)CSSC[C@@H](C(=O)N2CCC[C@H]2C(=O)N[C@@H](CCCN)C(=O)NCC(N)=O)NC(=O)[C@H](CC(N)=O)NC(=O)[C@H](CC(N)=O)NC1=O (H-CFINNCP[Orn]G-NH2; disulfide 1-6) | > 7100 | 1.4 | 29 | > 10000 | > 10000 | > 10000 | > 10000 | 20 | > 7100 | 8.2 |  |  |  |  |  | 1.4

Continued, in another order:

Ratio EC50 [1] | EC50 [2] [nM] | EC50 [3] [nM] | EC50 ([4]; hek293, read-out: EC50) [nM] | EC50 ([4]; read-out: pEC50 (converted)) [nM] | EC50 ([5]; cho-k1, read-out: EC50) [nM] | EC50 ([5]; read-out: pEC50 (converted)) [nM] | Ratio EC50 [6] | Ratio EC50 [7] | EC50 [8] [nM] | Efficacy [10] [%] | Efficacy [11] [%] | EC50 ([4]; read-out: EC50) [nM] | Efficacy [13] [%] | SMILES | Time [9] [unitless ratio] | Time [12] [unitless ratio]
> 4700 | 2.1 | 19 | > 10000 | > 10000 | > 10000 | > 10000 | 9 | > 4700 | 2.7 |  |  |  |  | CC[C@H](C)[C@@H]1NC(=O)[C@H](Cc2ccccc2)NC(=O)[C@@H](N)CSSC[C@@H](C(=O)N2CCC[C@H]2C(=O)N[C@@H](CCCN)C(=O)NCC(N)=O)NC(=O)[C@H](CC(N)=O)NC(=O)[C@H](CC(=O)NCCCO)NC1=O (H-CFID(NH(3-hydroxypropyl))NCP[Orn]G-NH2; disulfide 1-6) | 1.7 | 
> 620 | 16 | 62 | > 10000 | > 10000 | > 10000 | > 10000 | 3.8 | > 620 |  | < 70 | < 70 |  |  | CC[C@H](C)[C@@H]1NC(=O)[C@H](Cc2ccccc2)NC(=O)[C@@H](N)CSSC[C@@H](C(=O)N2CCC[C@H]2C(=O)N[C@@H](CCCN)C(=O)NCC(N)=O)NC(=O)[C@H](CC(N)=O)NC(=O)[C@H](CC(=O)NC(CO)CO)NC1=O (H-CFID(NHCH(CH2OH)2)NCP[Orn]G-NH2; disulfide 1-6) |  | 
